ChEMBL document CHEMBL1137020, “Role of the rapA gene in controlling antibiotic resistance of Escherichia coli biofilms” (2007)
In brackets after ≈: the same amount, converted by molar mass. Activity calls are given as the source filed them.

Columns and labels:
[1] = tested on: Escherichia coli; test: Antimicrobial activity against Escherichia coli isolate AMG1 24 hrs biofilms at 0.03 ug/ml to 0.12 ug/ml after 24 hrs by microtiter plate count method; type: functional, organism-based
Summary of the method: (§1)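 Microtiter plate biofilms grown 24 h, then exposed 24 h to a range of norfloxacin concentrations. Survival counted as CFU and expressed as percent of 10^8 CFU/ml for each strain.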

[2] = tested on: Escherichia coli; test: Antimicrobial activity against Escherichia coli isolate AMG1 24 hrs biofilms after 24 hrs relative to control; type: functional; summary of the method: as §1
[3] = tested on: Escherichia coli; test: Antimicrobial activity against tetracycline-resistant Escherichia coli U1 rapA mutant grown as planktonic cells after 24 hrs by spectrophotometric method; type: functional; conditions: U1, 24 h
Summary of the method: (§2)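 Wells with 100 and 200 μl LB inoculated to OD600 0.06 and grown 24 h at 37°C without shaking. Medium then replaced with LB containing penicillin G (0–250 μg/ml) for 24 h, and growth read by OD. MIC for planktonic cells and MICadh for biofilm taken as the concentration giving 50% growth reduction versus unexposed control. Biofilm contribution derived from the 100/200 μl OD relation.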

[4] = tested on: Escherichia coli; test: Antimicrobial activity against wild type Escherichia coli isolate AMG1 grown as biofilms after 24 hrs by spectrophotometric method; type: functional; conditions: AMG1, 24 h
Summary of the method: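 Triplicate microtiter wells held 100 and 200 μl LB, inoculated at OD600 0.06 and grown 24 h at 37°C without shaking. Liquid was replaced with LB containing penicillin G at 0–250 μg/ml, and growth was read by plate reader 24 h later. The biofilm contribution came from an equation correlating the two volumes' OD. MICadh is the concentration giving 50% growth reduction versus unexposed control.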

[5] = tested on: Escherichia coli; test: Antimicrobial activity against tetracycline-resistant Escherichia coli U1 rapA mutant grown as biofilms after 24 hrs by spectrophotometric method; type: functional; conditions: U1, 24 h; summary of the method: as §2
[6] = tested on: Escherichia coli; test: Antimicrobial activity against wild type Escherichia coli isolate AMG1 grown as planktonic cells after 24 hrs by spectrophotometric method; type: functional; conditions: AMG1, 24 h; summary of the method: as §2
[7] = tested on: Escherichia coli; test: Antimicrobial activity against Escherichia coli isolate AMG1 24 hrs biofilms at 350 ug/ml after 1 hr by microtiter plate count method; type: functional
Summary of the method: (§3)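 Biofilms were grown 24 h in microtiter plate wells and exposed to penicillin G at 350 μg/ml for 1 h. Viability was counted by CFU plating and compared with untreated control biofilms grown identically. Values are averages of at least three independent determinations ±1 standard deviation. Strain differences were tested by two-tailed Student's t test.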

[8] = tested on: Escherichia coli; test: Antimicrobial activity against tetracycline-resistant Escherichia coli U1 rapA mutant 24 hrs biofilms assessed as viability at 350 ug/ml after 1 hr by microtiter plate count method; type: functional
Summary of the method: (§4)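 Biofilms grown 24 h in microtiter plate wells, then exposed to penicillin G at 350 μg/ml for 1 h. Viability by plate count (CFU) against untreated controls. At least three independent determinations, mean ±1 SD. Strain differences tested by Student's two-tailed t test.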

[9] = tested on: Escherichia coli; test: Antimicrobial activity against Escherichia coli AMG1 isolate 24 hrs flow cell-generated biofilms using BacLight staining by CSLM; type: functional, organism-based
Summary of the method: (§5)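 Penicillin G 350 μg/ml was given in flowing medium for 1 h, with controls kept on antibiotic-free flow. LIVE/DEAD BacLight was stopped in place for 5 min and then rinsed. CSLM green/(red+green) integrated intensity, thresholded, gave percent survival versus untreated controls.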

[10] = tested on: Escherichia coli; test: Antimicrobial activity against tetracycline-resistant Escherichia coli U1 rapA mutant flow cell-generated 24 hrs biofilms using BacLight staining by CSLM; type: functional, organism-based
Summary of the method: (§6)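 Biofilms grown 24 h in Plexiglas flow cells on M9-Casamino Acid medium under flow. Penicillin G 350 μg/ml in flowing medium for 1 h; controls kept on medium alone. LIVE/DEAD BacLight (Syto9/propidium iodide) injected, flow halted 5 min, then rinsed. CSLM images thresholded. Survival taken as green/(red+green) fluorescence relative to untreated controls.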

[11] = tested on: Escherichia coli; test: Antimicrobial activity against tetracycline-resistant Escherichia coli U1 rapA mutant nylon membrane cultivated 24 hrs biofilms at 350 ug/ml after 1 hr; type: functional
Summary of the method: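 Nylon membranes (1×1 cm) in LB inoculated at OD600 0.1 and grown 24 h at 37°C. Medium replaced with LB ± penicillin G 350 μg/ml for 1 h. Membranes rinsed and vortexed 2 min in M9 salts, then diluted and plated in quadruplicate on LB agar for CFU.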

[12] = tested on: Escherichia coli; test: Antimicrobial activity against wild type Escherichia coli K-12 flow cell-generated 24 hrs biofilms at 350 ug/ml after 1 hr using BacLight staining by CSLM; type: functional; summary of the method: as §5
[13] = tested on: Escherichia coli; test: Antimicrobial activity against kanamycin-resistant Escherichia coli K-12 M1 W3110 deltarapA mutant flow cell-generated 24 hrs biofilms at 350 ug/ml after 1 hr using BacLight staining by CSLM; type: functional; summary of the method: as §6
[14] = tested on: Escherichia coli; test: Antimicrobial activity against wild type Escherichia coli K-12 24 hrs biolflim at 350 ug/ml after 1 hr by microtiter plate count method; type: functional, organism-based; summary of the method: as §3
[15] = tested on: Escherichia coli; test: Antimicrobial activity against kanamycin-resistant Escherichia coli K-12 M1 W3110 deltarapA mutant 24 hrs biolflim at 350 ug/ml after 1 hr by microtiter plate count method; type: functional, organism-based; summary of the method: as §4
[16] = tested on: Escherichia coli; test: Antimicrobial activity against kanamycin-resistant Escherichia coli U6 deltayhcQ mutant 24 hrs biofilms at 350 ug/ml after 1 hr by microtiter plate count method; type: functional; summary of the method: as §4
[17] = tested on: Escherichia coli; test: Antimicrobial activity against kanamycin-resistant Escherichia coli K-12 M2 W3110 deltayhcQ mutant 24 hrs biolflim at 350 ug/ml after 1 hr using BacLight staining; type: functional; summary of the method: as §6

CCn1cc(C(=O)O)c(=O)c2cc(F)c(N3CCNCC3)cc21
Activity [1]: Active

O=C(N[C@H](CO)[C@H](O)c1ccc([N+](=O)[O-])cc1)C(Cl)Cl [CHLORAMPHENICOL]
Activity [2]: 40%

CC1(C)S[C@@H]2[C@H](NC(=O)Cc3ccccc3)C(=O)N2[C@H]1C(=O)O [PENICILLIN G]
MIC [3]: 50 µg/mL (≈ 150 µM) | MIC [4]: 250 µg/mL (≈ 748 µM) | MIC [5]: 125 µg/mL (≈ 374 µM) | MIC [6]: 50 µg/mL (≈ 150 µM) | Activity [7]: 35% | Activity [8]: 71% | Activity [9]: inactive | Activity [10]: Active | Activity [11]: 30% | Activity [12]: 22% | Activity [13]: 71% | Activity [14]: Active | Activity [15]: Active | Activity [16]: 55% | Activity [17]: 31%

GENTAMICIN
Activity [2]: 40%
